Tests used:
SK-OV-3 = test: Growth inhibition of human SKOV3 cells after 48 hrs by sulforhodamine B assay; type: functional, cell-based; details: SK-OV-3, 48 h
In short: (§1)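 Cells grown in RPMI 1640 with 5% FBS and 2 mM L-glutamine, seeded at 5,000–40,000 cells/well according to doubling time. After 24 h, time-zero plates are TCA-fixed. Five concentrations (10-fold or ½log dilutions, DMSO stocks) are applied for 48 h at 37 °C, 5% CO₂. Cells are TCA-fixed, SRB-stained and read at 515 nm. IC₅₀ is taken from [(Ti−Tz)/(C−Tz)]×100 = 50.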

T47D = test: Growth inhibition of human T47D cells after 48 hrs by sulforhodamine B assay; type: functional, cell-based; in short: as §1
IGROV-1 = test: Cytotoxicity against human IGROV1 cells assessed as cell growth at 0.001 uM after 48 hrs by sulforhodamine B assay; type: functional; details: IGROV-1, 48 h, read-out: Activity
OVCAR-4 [1] = test: Cytotoxicity against human OVCAR4 cells assessed as cell growth at 0.001 uM after 48 hrs by sulforhodamine B assay; type: functional; details: OVCAR-4, 48 h, read-out: Activity
HL-60(TB) = test: Cytotoxicity against human HL-60(TB) cells assessed as cell growth at 100 nM after 48 hrs by sulforhodamine B assay; type: functional; details: HL-60, 48 h, read-out: Activity
In short: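 Five-concentration HL-60(TB) test in RPMI 1640 with 5% FBS and 2 mM L-glutamine. Cells are plated at 5,000–40,000/well and a TCA-fixed time-zero plate is read at drug addition after 24 h. Drug is dissolved in DMSO and given as five 10-fold or ½log dilutions for 48 h at 37 °C, 5% CO2. Settled cells are fixed with TCA, stained with SRB and read at 515 nm.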

MOLT-4 = test: Cytotoxicity against human MOLT4 cells assessed as cell growth at 100 nM after 48 hrs by sulforhodamine B assay; type: functional; details: MOLT-4, 48 h, read-out: Activity
SW-620 = test: Cytotoxicity against human SW620 cells assessed as cell growth at 100 nM after 48 hrs by sulforhodamine B assay; type: functional; details: SW-620, 48 h, read-out: Activity
LOX IMVI [2] = test: Cytotoxicity against human LOXIMVI cells assessed as cell growth at 100 nM after 48 hrs by sulforhodamine B assay; type: functional; details: read-out: Activity
SK-MEL-2 [3] = test: Cytotoxicity against human SK-MEL-2 cells assessed as cell growth at 100 nM after 48 hrs by sulforhodamine B assay; type: functional; details: SK-MEL-2, 48 h, read-out: Activity
NCI-H322M = test: Cytotoxicity against human NCI-H322M cells assessed as cell growth at 0.01 uM after 48 hrs by sulforhodamine B assay; type: functional; details: read-out: Activity
Malme-3M = test: Cytotoxicity against human MALME-3M cells assessed as cell growth at 0.01 uM after 48 hrs by sulforhodamine B assay; type: functional; details: read-out: Activity
M14 [4] = test: Cytotoxicity against human M14 cells assessed as cell growth at 0.01 uM after 48 hrs by sulforhodamine B assay; type: functional; details: M14, 48 h, read-out: Activity
SK-MEL-2 [5] = test: Cytotoxicity against human SK-MEL-2 cells assessed as cell growth at 0.01 uM after 48 hrs by sulforhodamine B assay; type: functional; details: SK-MEL-2, 48 h, read-out: Activity
SK-MEL-2 [6] = test: Cytotoxicity against human SK-MEL-2 cells assessed as cell growth at 10 uM after 48 hrs by sulforhodamine B assay; type: functional; details: SK-MEL-2, 48 h, read-out: Activity
OVCAR-4 [7] = test: Cytotoxicity against human OVCAR4 cells assessed as cell growth at 10 uM after 48 hrs by sulforhodamine B assay; type: functional; details: OVCAR-4, 48 h, read-out: Activity
TK-10 = test: Cytotoxicity against human TK10 cells assessed as cell growth at 10 uM after 48 hrs by sulforhodamine B assay; type: functional; details: TK-10, 48 h, read-out: Activity
UO-31 [8] = test: Cytotoxicity against human UO31 cells assessed as cell growth at 10 uM after 48 hrs by sulforhodamine B assay; type: functional; details: UO-31, 48 h, read-out: Activity
MDA-MB-231 = test: Cytotoxicity against human MDA-MB-231 cells assessed as cell growth at 10 uM after 48 hrs by sulforhodamine B assay; type: functional; details: MDA-MB-231, 48 h, read-out: Activity
[9] = Cytotoxicity against human Hs 578T cells assessed as cell growth at 10 uM after 48 hrs by sulforhodamine B assay; type: functional; details: read-out: Activity
A549 = test: Cytotoxicity against human A549 cells assessed as cell growth at 1 uM after 48 hrs by sulforhodamine B assay; type: functional; details: A549, 48 h, read-out: Activity
In short: (§2)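 Cells grown in RPMI 1640 with 5% FBS and 2 mM L-glutamine, seeded at 5,000–40,000 cells/well by doubling time. Time-zero plates TCA-fixed after 24 h. Five concentrations (10-fold or half-log dilutions from DMSO stock) added; 48 h at 37 °C, 5% CO2. Cold TCA fixation (final 10%, 60 min, 4 °C), 0.4% SRB stain, dye solubilized in 10 mM trizma base, A515.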

NCI-H522 = test: Cytotoxicity against human NCI-H522 cells assessed as cell growth at 1 uM after 48 hrs by sulforhodamine B assay; type: functional; details: NCI-H522, 48 h, read-out: Activity
OVCAR-4 [10] = test: Cytotoxicity against human OVCAR4 cells assessed as cell growth at 0.01 uM after 48 hrs by sulforhodamine B assay; type: functional; details: OVCAR-4, 48 h, read-out: Activity
A498 = test: Cytotoxicity against human A498 cells assessed as cell growth at 0.01 uM after 48 hrs by sulforhodamine B assay; type: functional; details: A498, 48 h, read-out: Activity; in short: as §2
UO-31 [11] = test: Cytotoxicity against human UO31 cells assessed as cell growth at 0.01 uM after 48 hrs by sulforhodamine B assay; type: functional; details: UO-31, 48 h, read-out: Activity
LOX IMVI [12] = test: Cytotoxicity against human LOXIMVI cells assessed as cell growth at 1 uM after 48 hrs by sulforhodamine B assay; type: functional; details: read-out: Activity
OVCAR-8 = test: Cytotoxicity against human OVCAR8 cells assessed as cell growth at 1 uM after 48 hrs by sulforhodamine B assay; type: functional; details: OVCAR-8, 48 h, read-out: Activity
HCT-116 = test: Growth inhibition of human HCT116 cells after 48 hrs by sulforhodamine B assay; type: functional, cell-based; details: HCT-116, 48 h; for CC50: read-out: LC50 (the source's name); in short: as §1
HCT-15 = test: Growth inhibition of human HCT15 cells after 48 hrs by sulforhodamine B assay; type: functional, cell-based; details: HCT-15, 48 h; for CC50: read-out: LC50 (the source's name); in short: as §1
M14 [13] = test: Growth inhibition of human M14 cells after 48 hrs by sulforhodamine B assay; type: functional, cell-based; details: for CC50: read-out: LC50 (the source's name); in short: as §1
MDA-MB-435 = test: Growth inhibition of human MDA-MB-435 cells after 48 hrs by sulforhodamine B assay; type: functional, cell-based; details: MDA-MB-435, 48 h; for CC50: read-out: LC50 (the source's name); in short: as §1

Compound: CC(=O)c1ccccc1-c1ccc(-c2ccnc(NC(=O)Nc3cc(N4CCOCC4)cc(C(F)(F)F)c3)n2)cn1
- GI50 (SK-OV-3): > 100 µM
- IC50 (SK-OV-3): 9.42 µM
- LC50 (concentration giving 50% net cell kill) (SK-OV-3): > 100 µM
- TGI (SK-OV-3): > 100 µM
- GI50 (T47D): > 100 µM
- IC50 (T47D): > 100 µM
- LC50 (lethal concentration, 50% net cell kill) (T47D): > 100 µM
- TGI (T47D): > 100 µM
- growth at 0.001 µM (IGROV-1): 98%
- growth at 0.001 µM (OVCAR-4 [1]): 110%
- growth at 0.1 µM (HL-60(TB)): 73%
- growth at 0.1 µM (MOLT-4): 75%
- growth at 0.1 µM (SW-620): 93%
- growth at 0.1 µM (LOX IMVI [2]): 90%
- growth at 0.1 µM (SK-MEL-2 [3]): 102%
- growth at 0.01 µM (NCI-H322M): 108%
- growth at 0.01 µM (Malme-3M): 103%
- growth at 0.01 µM (M14 [4]): 95%
- growth at 0.01 µM (SK-MEL-2 [5]): 105%
- growth at 10 µM (SK-MEL-2 [6]): -9%
- growth at 10 µM (OVCAR-4 [7]): 91%
- growth at 10 µM (TK-10): 27%
- growth at 10 µM (UO-31 [8]): 86%
- growth at 10 µM (MDA-MB-231): 56%
- growth at 10 µM [9]: 13%
- growth at 1 µM (A549): 82%
- growth at 1 µM (NCI-H522): 90%
- growth at 0.01 µM (OVCAR-4 [10]): 108%
- growth at 0.01 µM (A498): 83%
- growth at 0.01 µM (UO-31 [11]): 91%
- growth at 1 µM (LOX IMVI [12]): 54%
- growth at 1 µM (OVCAR-8): 41%
- GI50 (HCT-116): > 100 µM
- IC50 (HCT-116): > 100 µM
- TGI (HCT-116): > 100 µM
- CC50 (HCT-116): > 100 µM
- GI50 (HCT-15): > 100 µM
- IC50 (HCT-15): > 100 µM
- TGI (HCT-15): > 100 µM
- CC50 (HCT-15): > 100 µM
- TGI (M14 [13]; Homo sapiens, M14, 48 h): > 100 µM
- CC50 (M14 [13]; Homo sapiens, M14, 48 h): > 100 µM
- IC50 (M14 [13]; m14): Not Active
- GI50 (MDA-MB-435): > 100 µM
- IC50 (MDA-MB-435): > 100 µM
- TGI (MDA-MB-435): > 100 µM
- CC50 (MDA-MB-435): > 100 µM

Compound: CC(=O)Nc1cccc(-c2ccc(-c3ccnc(NC(=O)Nc4cc(C(F)(F)F)cc(C(F)(F)F)c4)n3)cn2)c1.Cl
- GI50 (SK-OV-3): 13.1 µM
- IC50 (SK-OV-3): 13.1 µM
- LC50 (concentration giving 50% net cell kill) (SK-OV-3): 78.8 µM
- TGI (SK-OV-3): 32.2 µM
- GI50 (T47D): 0.619 µM
- IC50 (T47D): 0.619 µM
- LC50 (lethal concentration, 50% net cell kill) (T47D): > 100 µM
- TGI (T47D): 8.43 µM
- growth at 0.001 µM (IGROV-1): 95%
- growth at 0.001 µM (OVCAR-4 [1]): 32%
- growth at 0.1 µM (HL-60(TB)): 80%
- growth at 0.1 µM (MOLT-4): 69%
- growth at 0.1 µM (SW-620): 97%
- growth at 0.1 µM (LOX IMVI [2]): 81%
- growth at 0.1 µM (SK-MEL-2 [3]): 96%
- growth at 0.01 µM (NCI-H322M): 88%
- growth at 0.01 µM (Malme-3M): 88%
- growth at 0.01 µM (M14 [4]): 92%
- growth at 0.01 µM (SK-MEL-2 [5]): 94%
- growth at 10 µM (SK-MEL-2 [6]): -83%
- growth at 10 µM (OVCAR-4 [7]): -87%
- growth at 10 µM (TK-10): -54%
- growth at 10 µM (UO-31 [8]): -75%
- growth at 10 µM (MDA-MB-231): -71%
- growth at 10 µM [9]: 18%
- growth at 1 µM (A549): 10%
- growth at 1 µM (NCI-H522): -22%
- growth at 0.01 µM (OVCAR-4 [10]): 78%
- growth at 0.01 µM (A498): 92%
- growth at 0.01 µM (UO-31 [11]): 87%
- growth at 1 µM (LOX IMVI [12]): -40%
- growth at 1 µM (OVCAR-8): -25%
- GI50 (HCT-116): 1.6 µM
- IC50 (HCT-116): 1.6 µM
- TGI (HCT-116): 4.71 µM
- CC50 (HCT-116): 17.1 µM
- GI50 (HCT-15): 3.62 µM
- IC50 (HCT-15): 3.62 µM
- TGI (HCT-15): 15 µM
- CC50 (HCT-15): 45.1 µM
- GI50 (M14 [13]; Homo sapiens, M14, 48 h): 1.83 µM
- TGI (M14 [13]; Homo sapiens, M14, 48 h): 3.76 µM
- IC50 (M14 [13]; Homo sapiens, M14, 48 h, read-out: IC50): 1.83 µM
- CC50 (M14 [13]; Homo sapiens, M14, 48 h): 7.74 µM
- GI50 (MDA-MB-435): 2.31 µM
- IC50 (MDA-MB-435): 2.31 µM
- TGI (MDA-MB-435): 6.8 µM
- CC50 (MDA-MB-435): > 100 µM
